Hits are enriched below; roughly 5.1% of the tested compounds scored in any of these assays.
STAT1 act: STAT1 signaling activators, primary screen, cell-based, HTS, luciferase reporter | NIH 3T3 STAT1-luciferase reporter, IFN-gamma, luminescence; 100% = IFN-gamma alone, no compound | activation (% of control), % at 5.5 µM | actives 2.6% (n = 200,000) | AID 932, 2007;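 active = activation above the screen-wide mean activation plus 3 SD, cut at about 130% in these data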;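 note: raw ratio to IFN-gamma control signal so 100% means no change and 0% no light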
STAT3 blocker: IL-6 driven STAT3 reporter inhibitors, primary screen, U3A cells, luciferase, luminescence, MLSCN library. inhibition, % at 5.5 µM. IL-6 STAT3-luciferase reporter; host cell line lacks STAT1. actives 0.89% (n = 190,000);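 active = inhibition above the mean inhibition across all screened compounds plus 3 SD, cut at about 44% in these data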;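 note: 0% = DMSO only wells and 100% = 100 µM nifuroxazide control wells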
STAT3 activator: IL-6 driven STAT3 reporter potentiators, primary screen, U3A cells, luciferase, luminescence, MLSCN library. AID 871, 2007. activation (% of control), % at 5.6 µM. IL-6 STAT3-luciferase reporter; 100% = signal with IL-6 EC80 alone. actives 0.91% (n = 190,000);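 active = activation above the screen-wide mean of compound activation plus 3 SD, cut at about 130% in these data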;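 note: 0% = background luminescence of wells with medium and substrate only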
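Material: human STAT1-deficient U3A cells with stable STAT3-luciferase reporter / Probe or stimulus: IL-6 stimulus at 33 ng/mL final / Schedule: 1 h compound pre-exposure, 6 h IL-6 stimulation, 37 °C / Technique: luminescence / Read-out basis: percent of IL-6-only median luminescence / Control set: IL-6-only high control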
APP 5'UTR act: activators of APP 5'UTR luciferase reporter, primary screen, SH-SY5Y cells; SH-SY5Y APP 5'UTR luciferase reporter, luminescence; zero percent = DMSO vehicle wells; activation, % at 2 µM; actives 1% (n = 190,000); AID 1276, 2008;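 active = activation above a set limit, based on mean plus 3 SD of controls, cut at about 140% in these data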
NF-kB expr up: activators of NF-kB expression in neurons, primary screen, cell-based, HTS. human neuronal cells, NF-kB reporter expression; active compounds read high. fold change at 12.5 µM. actives 1.6% (n = 190,000). AID 1239, 2008; in the data active = fold change above about 3.3
STAT1 blocker: STAT1 signaling inhibitors, primary screen, cell-based, HTS, luciferase reporter | NIH 3T3 STAT1-luciferase reporter, IFN-gamma, luminescence | inhibition, % at 5.5 µM | actives 0.35% (n = 200,000) | AID 920, 2007;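 active = inhibition above a set limit, the mean inhibition across all tested compounds plus 3 SD, cut at about 34% in these data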;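 note: 0% = IFN-gamma with DMSO and 100% = IFN-gamma with 300 µM nifuroxazide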
The depositor's hits bear a star; / = no result shown.

SMILES	STAT1 act	STAT3 blocker	STAT3 activator	APP 5'UTR act	NF-kB expr up	STAT1 blocker
COc1cccc(C(=O)/C=C/Nc2ccc(NC(C)=O)cc2)c1	136*	1	99	60	1.1	-41
NN(CCO)C(=S)Nc1ccc(Cl)cc1	104	-9	107	10	1	-5
COc1ccc(CCNC(=O)Cn2c(=O)oc3ccccc32)cc1OC	105	2	102	-11	1.2	-5
Cc1ccccc1OCc1nc(-c2ccccc2)no1	137*	-9	110	79	2.9	-40
COC(=O)c1ccc(-n2c(C)cc(C(=O)CSc3ccc(NC(C)=O)cc3)c2C)cc1	101	-2	104	-5	0.92	-1
O=C(Nc1nccs1)c1ccc(NC(=O)c2ccco2)cc1	137*	-4	104	42	1.9	-48
Cc1ccc(OCC(=O)NC2CCCC2)c(C)c1	119	20	86	19	1.9	-21
CCC(=O)N1CCN(c2ccc(NC(=O)c3ccc([N+](=O)[O-])o3)cc2)CC1	129*	23	85	-48	0.78	-35
CCCC(=O)Nc1sc2c(c1C#N)CCCCC2	118	-17	116	14	3.9*	-20
CCOC(=O)c1c(NC(=O)C2=C(C)NC(=S)NC2c2ccc(CC)cc2)sc(C)c1C (configuration not stated)	108	-9	105	7	0.5	-7
O=C(CCc1nnc(CCCCc2ccccc2)o1)NCCC1CCCCO1 (configuration not stated)	97	5	106	-17	1.4	2
O=[N+]([O-])c1ccc(Nc2ccc3ccccc3c2)nc1	133*	5	98	30	1.9	-37
Cc1ccc(OCC(=O)O/N=C(\N)c2cccnc2)cc1	117	13	95	39	1.6	-18
COc1ccc(C(=O)NCCSCc2ccccc2C)cc1	97	12	95	-9	1.1	3
CC(C)(C)c1ccc(C(=O)Nc2cnccn2)cc1	116	37	71	173*	6.4*	-17
O=C(C1CCN(S(=O)(=O)c2cccs2)CC1)N1CCN(Cc2ccccc2)CC1	99	3	98	-7	0.97	0
COc1ccc(N2CCN(C(=O)CSc3nc4[nH]ncc4c(=O)n3-c3ccc(Br)cc3)CC2)cc1	80	4	98	-2	3.3*	20
Cc1ccc2nc(Nc3nc(CSc4nnc(C)s4)cc(=O)[nH]3)nc(C)c2c1	135*	9	94	8	1.1	-40
O=C(Nc1nnc(-c2cccs2)s1)c1cccc(F)c1	134*	-5	106	93	2.4	-39
COc1ccccc1NC(=O)CSCc1nc2ccccc2[nH]1	89	-3	108	-5	0.95	12
CC(C)C(=O)Nc1ccc2oc(-c3cc(F)c(F)cc3Cl)nc2c1	117	13	92	-2	2	-17
COc1cc(/C=C2/NC(=O)N(c3cccc(Cl)c3)C2=O)ccc1O	134*	40	69	-55	2.4	-39
Cn1c(SCc2nc3ccccc3s2)nnc1-c1cccs1	102	-23	123	15	1	-3
CNC(=O)/C(C#N)=C/c1ccc(-c2ccccc2[N+](=O)[O-])o1	112	19	87	-1	1.7	-13
Cc1oc(-c2ccccc2)nc1CC(=O)O	99	-2	101	1	1.2	-1
SMILES	STAT1 act	STAT3 blocker	STAT3 activator	APP 5'UTR act	NF-kB expr up	STAT1 blocker
Clc1ccc(/C=N/NC(=Nc2ccccc2)c2ccccn2)c(Cl)c1	128	10	101	164*	3.1	-32
S=C(N=Nc1ccccc1)NNc1ccccc1	126	-33	131	93	3.7*	-29
O=C(c1cc2ccccc2oc1=O)N(c1ccc(Cl)cc1)C1C=CS(=O)(=O)C1 (configuration not stated)	82	8	93	-8	1.8	20
Clc1ccc(Sc2cc(Cl)c(-c3ccccc3)nn2)cc1	98	-52	142*	-10	0.88	3
O=C(CCCc1c[nH]c2ccccc12)Nc1ccc2ccccc2c1	106	-3	101	8	1.3	-4
O=C(NC1CCCCCCC1)c1cc(F)c(F)cc1Cl	130*	-6	115	32	1.6	-32
CCN(CC)C(=O)C[n+]1ccc(C(N)=O)cc1	95	3	99	-17	1.3	4
COc1cc(C)c(C(N)=O)c(OC)n1	96	3	101	7	1.5	2
O=S(NC1CCCCC1)C12CC3CC(CC(C3)C1)C2 (configuration not stated)	96	8	98	6	1.2	4
CCOC(=O)C/C(C)=N/NC(=O)Nc1ccccc1	131*	-3	111	25	1.1	-34
CC(C)C(=O)Nc1cccc(C(=O)Nc2nnc(C(C)C)s2)c1	146*	-4	106	25	2.2	-54
O=C(/C=C/c1cnc2ccccc2n1)NC12CC3CC(CC(C3)C1)C2	150*	3	97	190*	1	-55
CCOC(=O)c1sc(NC(=O)c2cccs2)cc1C	138*	42	70	168*	4*	-42
O=C(Nc1ccc(NC(=O)C2CCCCC2)nc1)c1cccs1	132*	-7	107	49	1.9	-37
CCC(=O)Nc1ccc(C(=O)N/N=C/c2ccccc2[N+](=O)[O-])cc1	103	0	109	30	0.92	-3
CN(C)S(=O)(=O)c1ccc2nc(NC(=O)c3cccnc3)sc2c1	121	-5	106	83	1.6	-27
Clc1ccc(-c2ccc(/C=N/Nc3nncc(-c4ccccc4)n3)o2)cc1	106	-2	102	3	1.2	-7
Cc1cc(C)c(C#N)c(SCc2nnc(-c3ccccc3[N+](=O)[O-])o2)n1	140*	-3	107	213*	3.2	-43
CN(O)/C=N/C(=S)Nc1ccc(Cl)cc1Cl	96	17	89	-3	0.84	1
Cn1c(SCc2nc3ccccc3c(=O)[nH]2)nc2ccccc21	106	18	87	5	1.3	-7
Cc1cccc(-c2noc(CSc3ccccc3)n2)c1	145*	-1	105	63	2.8	-49
Cc1ccc2c(Cl)c(C(=O)Nc3cc(C)on3)sc2c1	132*	1	100	48	2.9	-35
Nc1n[nH]c(N)c1N=Nc1ccc(F)cc1	109	16	93	19	1.5	-10
O=C(O)CCCNc1c(C(=O)Nc2ccc(Cl)cc2)cc([N+](=O)[O-])cc1[N+](=O)[O-]	98	-7	109	0	1.2	2
COc1cc(/C=N/Nc2ccccc2)ccc1OC(=O)c1cccs1	99	-18	111	5	1.6	1
CC1CCCN(C(=S)Nc2ccc(Nc3ccccc3)cc2)C1 (configuration not stated)	136*	7	98	80	1.9	-41
Cc1cc(C)c(C)c(S(=O)(=O)NCC(=O)N2CCCC2)c1C	96	7	96	-5	0.96	4

From PubChem
